This is a sample that favours compounds with a hit; in the whole collection about 1.3% have one here.
Furin inhibitor: human furin inhibitors, primary screen, biochemical, fluorescence intensity; P09958; purified furin, fluorogenic substrate cleavage; inhibition, % at 20 µM or 30 µM; 220,000 compounds, 0.061% hits; in the data active = inhibition above about 25%
PGE2 EP2 inh: human EP2 receptor antagonists, primary screen, TR-FRET cAMP, C6 glioma cells. Prostaglandin E2 receptor EP2 subtype (Homo sapiens), P43116. C6 glioma cells expressing human EP2; cells stimulated with saturating PGE2. inhibition, % at 25 µM. 260,000 compounds, 0.52% hits. AID 1422, 2008;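 active = percent inhibition above 40 after rounding to a whole number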;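 note: rat C6 glioma host cells with rolipram phosphodiesterase inhibitor present; the protocol text gives 20 µM as final concentration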
Target sequence (P43116 whole entry, looked up): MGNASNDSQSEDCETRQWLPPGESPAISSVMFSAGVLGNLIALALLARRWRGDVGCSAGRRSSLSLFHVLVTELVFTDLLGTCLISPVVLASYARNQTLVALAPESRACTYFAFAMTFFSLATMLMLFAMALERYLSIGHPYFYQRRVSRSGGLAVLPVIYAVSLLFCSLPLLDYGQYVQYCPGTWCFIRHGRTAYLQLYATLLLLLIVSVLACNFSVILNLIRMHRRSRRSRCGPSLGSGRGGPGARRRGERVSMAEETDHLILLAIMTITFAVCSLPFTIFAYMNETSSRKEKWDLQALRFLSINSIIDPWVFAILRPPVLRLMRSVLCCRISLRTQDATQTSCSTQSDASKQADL
NR2E3 ag-1: NR2E3 agonists in two-hybrid cells, primary screen, cell-based, luminescence, CHO-S, Gal4-NCOR/VP16-NR2E3; luciferase; AID 602229, 2012; 360,000 compounds, 0.35% hits; Photoreceptor-specific nuclear receptor (Homo sapiens), Q9Y5X4; inhibition of corepressor binding, % at 3.98 µM;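 active = inhibition above the mean of all tested compounds plus 3 SD, cut at about 70% in these data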;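 note: 0% = DMSO with NR2E3 transfected cells and 100% = cells lacking NR2E3 construct; higher means lower luciferase signal from less NR2E3 corepressor binding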
EP2 mod: EP2 receptor modulators, cAMP readout, primary screen, cell-based, HTRF cAMP, PGE2 stimulation; Prostaglandin E2 receptor EP2 subtype (Homo sapiens), P43116; EP2-expressing cells, cAMP HTRF FRET, PGE2 co-stimulation; induction, % at 25 µM; 260,000 compounds, 0.83% hits; AID 940, 2007;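 active = compounds whose cAMP rise, as percent of the full-agonist control response, exceeds 60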;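 note: rat C6 glioma line stably carrying human EP2 under a CMV promoter; the protocol text gives 20 µM as final concentration; 100% = response of wells given 1 µM PGE2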
JMJD2C inh: inhibitors of GASC-1 histone demethylase, primary screen, biochemical, fluorescence, DELFIA europium; Lysine-specific demethylase 4C (Homo sapiens), Q9H3R0; GST-JMJD2C(1-420) H3K9me3 demethylation; inhibition, % at 2.35 µM; 330,000 compounds, 0.069% hits;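 active = more than half of a compound's replicate wells show inhibition beyond 50%, single wells judged on their own value; inconclusive = some, but no more than half, of replicates pass 50% inhibition; inactive = no replicate passes 50% inhibition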;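 note: signal counts dimethyl H3K9 product captured on neutravidin plate; 0% = median of DMSO wells and 100% = 0.3 times that DMSO median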
NR2E3 ag-2: inhibitors of NR2E3-RetCOR corepressor binding, primary screen, NR2E3 agonist project, biochemical, TR-FRET, GST-NR2E3, biotin-RetCOR; 1536-well; inhibition of corepressor binding, % at 4.78 µM; 320,000 compounds, 0.12% hits; AID 2300, 2010;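 active = percent inhibition above the cutoff of mean plus 3 SD of all tested compounds, set per screening campaign, cut at about 20% in these data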;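 note: 0% = DMSO wells and 100% = biotin wells as full block of FRET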
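System: GST-NR2E3 and biotin-RetCOR proteins; probe or stimulus: 7 nM biotin-RetCOR; doses: compound at 4.8 µM, single dose; schedule: Compound–protein incubation for 5 h at 4 °C; detection: time-resolved FRET; read-out: percent inhibition; controls: biotin wells as high control, 0.6% DMSO wells as low control; format: 1536-well plates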
An asterisk follows results filed as active; ? = inconclusive; . = no result shown.

SMILES	Furin inhibitor	PGE2 EP2 inh	NR2E3 ag-1	EP2 mod	JMJD2C inh	NR2E3 ag-2
Brc1cccc(Cn2c(-c3cncs3)nc3ccccc32)c1	-24	10	-10	61*	-19	2
Cc1cc(C)c(S(=O)(=O)N(Cc2cc3cc(C)c(C)cc3[nH]c2=O)CC2CCCO2)c(C)c1 (stereo unspecified)	.	10	.	15	.	.
NC(=O)Cn1nc(-c2ccc(F)cc2)n(-c2ccncc2)c1=O	.	8	.	-21	.	.
C=CCN1CCN(C(CC)c2nnnn2C2CCCC2)CC1 (stereo unspecified)	.	8	.	5	.	.
CCc1nc2ccccc2n1CC(=O)NC1(c2ccccc2OC)CCCC1	.	5	.	-1	.	.
COCCCN1C(=O)C(O)=C(C(=O)c2ccco2)C1c1ccc(Cl)c(Cl)c1 (stereo unspecified)	.	20	.	31	.	.
COc1ccc(C(=O)/C=C2\Sc3ccccc3N2C)cc1	-16	11	-153	-20	14	-2
CCc1ccc(N=c2c([N+](=O)[O-])nn(-c3ccc4c(c3)OCCO4)n2O)cc1	-18	8	-76	-65	8	-3
O=C(O)c1ccccc1-c1ccccc1C(=O)Nc1ccc2oc(=O)c3ccccc3c2c1	.	.	11	.	.	.
C/C(N)=C(/C#N)C(=O)COC(=O)c1ccccc1Cc1ccccc1	-16	8	-5	63*	0	-2
COc1ccc(CC(=O)Nc2nn(C)c3nc4c(C)cccc4cc23)cc1	-17	48*	13	-22	4	-2
CCCCCCC[C@@H](C/C=C/CCC(=O)N(C)C/C(=C/Cl)C/C(=C\C(=O)N1CC(OC)=CC1=O)OC)OC	.	.	14	.	-8	.
CCOC(=O)CSC1=NC(=O)/C(=C\c2ccc(OC(C)=O)cc2)S1	-7	53*	-84	-40	-4	1
Cc1ccc(C(O)CN2CCC(O)(c3ccc4c(c3)OCO4)CC2)cc1C (stereo unspecified)	.	9	.	-86	.	.
COc1ccccc1CC(=O)N1CCC(n2nnc3ccccc3c2=O)CC1	.	5	.	-11	.	.
CC(=O)[C@H]1CC[C@@H]2[C@]1(C)CC=C1[C@@]23C=C[C@@]2(C[C@H](O)CC[C@@]12C)[C@H](C(=O)O)[C@@H]3C(=O)O	.	41*	.	34	.	.
C/C(=N\Nc1cc(C(F)(F)F)ccc1Cl)c1ccccc1O	-29	5	-17	65*	-5	1
Nc1cc(S(N)(=O)=O)ccc1SSc1ccc(S(N)(=O)=O)cc1N	.	60*	.	-8	.	.
COCCCNC(=S)N(Cc1cc2cc3c(cc2[nH]c1=O)OCO3)CC1CCCO1 (stereo unspecified)	.	12	.	-15	.	.
Cc1ccc(S(=O)(=O)Nc2ccc3nc(N)sc3c2)cc1	-11	2	25	-15	-6	-3
COCCn1c(SCC(=O)N2CCc3ccccc32)nnc1-c1ccc(OC)cc1	.	5	.	2	.	.
O=C(NC1CC1)C1C2C=CC3(O2)C1C(=O)N(Cc1ccccc1)C3C(=O)NC1CCCC1 (stereo unspecified)	.	13	.	27	.	.
Cc1ccccc1NC(=S)NCC(c1cccnc1)N(C)C (stereo unspecified)	-21	5	-18	14	-13	-2
Cc1c(NC(=O)Nc2ccccc2Cl)c(=O)n(-c2ccccc2)n1C	-25	5	5	24	-13	1
CNC(=S)N(Cc1ccc(OC)cc1)Cc1cc2c(C)cc(C)cc2[nH]c1=O	.	8	.	-16	.	.
SMILES	Furin inhibitor	PGE2 EP2 inh	NR2E3 ag-1	EP2 mod	JMJD2C inh	NR2E3 ag-2
CN(C1CCCCC1)S(=O)(=O)c1ccc(S(=O)(=O)N2CCN(c3ccccc3F)CC2)cc1	.	11	.	-28	.	.
CCOC(=O)Cn1nc(C)n2c(cc3sccc32)c1=O	.	1	.	-27	.	.
CC1CCN(C(=O)CSc2nc3ccccc3n2Cc2ccccc2F)CC1	.	8	.	44	.	.
COc1ccc(OCC(=O)NC(=S)Nc2ccc(S(=O)(=O)Nc3cc(OC)nc(OC)n3)cc2)cc1	-9	64*	6	-65	28	-1
CCn1cc(C=C2C(=O)c3ccccc3C2=O)c2ccccc21	-15	42*	2	-284	-12	.
CN1CCN(CCCNC(=O)c2ccc(/C=C3\Sc4ccccc4N(Cc4ccccc4F)C3=O)cc2)CC1	-1	88*	41	-45	-9	.
Cc1c(Cl)cc(C(C)(C)C)c(O)c1Cc1c(C)c(Cl)cc(C(C)(C)C)c1O	.	47*	.	5	.	.
CCCc1nnc(NC(=O)CCCOc2ccc(C)cc2)s1	.	7	.	-13	.	.
CCCC(c1nnnn1C(C)(C)CC)N(Cc1cccs1)Cc1cc2cc(C)cc(C)c2[nH]c1=O (stereo unspecified)	.	9	.	9	.	.
CCCCCCSc1nc2c(c(=O)[nH]c(=O)n2C)n1C	-21	10	-48	64*	8	3
FC(F)(F)c1cc(NC(=S)N2c3ccccc3-n3cccc3[C@H]2c2cccnc2)cc(C(F)(F)F)c1	.	44*	.	-16	.	.
CC1(C)OC(=CC=[N+]2CCOCC2)OC1(C)C	.	19	.	-9	.	.
O=C(Nc1cccc(-c2cn3ccccc3n2)c1)c1cccc(Cl)c1	-14	61*	-84	-14	-14	1
C[N+](C)(C)CCC(=O)c1cccc2ccccc12	.	106*	.	-11	.	.
NC(=O)CC(NC(=O)c1ccc(Br)cc1)c1ccc(NCc2ccc(F)c(F)c2)c([N+](=O)[O-])c1 (stereo unspecified)	-23	43*	-2	-16	-5	2
COC(=O)c1[nH]c2ccc(C)cc2c1NS(=O)(=O)c1ccc(F)c(C)c1	-4	.	-10	63*	-7	3
Cc1ccc(NN2C(=O)C=C(c3ccc(Cl)cc3)C2=O)cc1	-23	40*	-23	-33	3	-4
O=C(Nc1ccc2c(c1)Cc1ccccc1-2)[C@@H]1[C@H](C(=O)O)[C@]2(Cl)C(Cl)=C(Cl)[C@@]1(Cl)C2(Cl)Cl	.	42*	.	-26	.	.
Cc1cccc2cc(C(c3nnnn3Cc3ccccc3)N3CCN(C)CC3)c(=O)[nH]c12 (stereo unspecified)	-12	1	-17	-11	7	-2
Cc1cc2cc3c(cc2nc1SCC(=O)c1ccccc1F)OCCO3	.	19	.	72*	.	.
Cc1[nH]oc(=O)c1N=Nc1c(Cl)cccc1Cl	-14	0	7	-30	2	3
CCCCOC(=O)CN1C(=O)c2ccc(C(=O)OCCCC)cc2C1=O	-3	9	-1	63*	-1	-1
CCOCCCN(C(=O)Cc1cccs1)C(C(=O)NC1CCCC1)c1ccc(F)cc1 (stereo unspecified)	.	10	.	30	.	.
COc1cc(C(=O)NCC(c2ccccc2F)N(C)C)c2ccccc2n1 (stereo unspecified)	.	8	.	-41	.	.
O=C(Cc1ccccc1F)Nc1ccccc1N1CCCC1	.	.	-42	.	3	.
COc1cc(NS(=O)(=O)c2ccc(NC(=S)NC(=O)c3sc4ccccc4c3Cl)cc2)ncn1	-14	52*	-32	-9	6	4
O=c1[nH]c2ccc(S(=O)(=O)N3CCCCC3)cc2[nH]c1=O	-7	7	1	33	-8	0

Bioassay records from PubChem BioAssay.
